# UBC13 inh: blocks human UBC13 polyubiquitin chain formation | P61088 | TR-FRET | inhibition, % at 20 µM | 330,000 compounds, 0.47% hits; in the data active = inhibition above about 45%, passing the limit was not always enough
# Target sequence (P61088 whole entry, looked up): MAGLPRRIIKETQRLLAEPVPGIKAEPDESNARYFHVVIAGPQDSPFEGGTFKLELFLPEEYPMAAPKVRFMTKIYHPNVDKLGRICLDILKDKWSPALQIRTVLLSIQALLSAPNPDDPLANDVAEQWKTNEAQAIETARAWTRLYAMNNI
# RBBP9 inh: human RBBP9 hydrolase inhibition; 220,000 compounds, 0.2% hits; O75884; inhibition, % at 7.94 µM; recombinant RBBP9, FP-Rh probe fluorescence polarization;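 active = inhibition above the campaign mean of all tested compounds plus 3 SD, cut at about 14% in these data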;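 also: plate controls were DMSO wells with RBBP9 for no effect and wells lacking RBBP9 protein for full effect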
# Target sequence (O75884 whole entry, looked up): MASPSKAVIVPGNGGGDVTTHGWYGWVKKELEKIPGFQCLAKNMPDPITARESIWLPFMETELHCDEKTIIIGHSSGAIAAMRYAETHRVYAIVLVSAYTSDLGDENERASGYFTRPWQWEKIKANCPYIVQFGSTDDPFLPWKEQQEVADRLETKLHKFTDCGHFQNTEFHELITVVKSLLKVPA
#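 Measured by: FP readout at 525/598 nm; material: recombinant human RBBP9; also added: Serine-hydrolase probe FP-Rh, 375 nM pre-mixing; medium: Tris buffer pH 8.0, NaCl, Pluronic; replication: one well per compound; doses: one concentration, 7.94 µM nominal, 0.794% DMSO; timing: preincubation 30 min plus labeling 45 min at 25 °C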
# PREPL inhibitor: inhibits the human prolyl oligopeptidase-like enzyme; Q4J6C6; recombinant PREPL, fluorescence polarization activity-based probe; inhibition, % at 5.96 µM; 320,000 compounds, 0.68% hits; AID 2751; in the data active = inhibition above about 43%;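 also: 0% = enzyme with DMSO and 100% = wells lacking enzyme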
# UBC9 SUMO inh: blocks human SUMOylation mediated by UBC9. HTRF SUMOylation assay, SAE1/SAE2 + UBC9, in vitro. inhibition, % at 35 µM. 290,000 compounds, 0.36% hits. AID 2006; in the data active = inhibition above about 50%, passing the limit was not always enough
# Rin1 Abl inh: human Rin1-Abl interaction inhibition. 360,000 compounds, 0.4% hits. inhibition, % at 7.35 µM. TR-FRET Rin1/Abl binding, biochemical. P00519+Q13671. AID 588664; in the data active = inhibition above about 5%, passing the limit was not always enough
# ALR inh: human ALR oxidase inhibition via reduced H2O2 | purified ALR, DTT oxidation, H2O2 HRP-luminol luminescence | inhibition, % (concentration not given with the values) | 290,000 compounds, 3.8% hits | AID 485317;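 active = mean replicate inhibition above about 79%, with every replicate also reaching it, limit read from the data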
# Target sequence (P55789 whole entry, looked up): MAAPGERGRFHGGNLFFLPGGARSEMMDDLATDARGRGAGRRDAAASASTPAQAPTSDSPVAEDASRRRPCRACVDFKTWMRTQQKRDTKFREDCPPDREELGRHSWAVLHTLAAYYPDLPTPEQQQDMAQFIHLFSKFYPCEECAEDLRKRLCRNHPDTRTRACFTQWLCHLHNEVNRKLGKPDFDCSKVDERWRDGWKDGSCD
# Starred values were filed as active, the others as inactive; x = no result shown. Rows were chosen to be rich in hits. Some 4.3% of all compounds tested hit in one or more screens of this group.
SMILES,UBC13 inh,RBBP9 inh,PREPL inhibitor,UBC9 SUMO inh,Rin1 Abl inh,ALR inh
Oc1cccc(CN2CCOCC2)c1O,x,x,x,x,13*,x
O=C(CSc1ccc(-c2ccco2)nn1)c1ccccc1,-13,-3,13,20,-2,98*
CCn1c(=O)cc(SCC(=O)NCc2ccccn2)c2ccccc21,20,0,2,19,-59,98*
CC(=O)Nc1ccc(S(=O)(=O)N2CCNC(=O)C2)cc1,14,x,5,x,0,-3
N=C(N)SCc1ccc(Cl)cc1Cl,-2,4,-3,12,0,99*
CC1(C)CC[C@]2(C(=O)n3ccnc3)CC[C@]3(C)[C@H](C(=O)C=C4[C@@]5(C)C=C(C#N)C(=O)C(C)(C)[C@@H]5CC[C@]43C)[C@@H]2C1,x,x,x,x,4,x
CC(C)CN(C(=O)CN1C(=O)NC(c2ccccc2)(c2ccccc2)C1=O)C1CCS(=O)(=O)C1 (centres undefined),-1,x,-1,x,1,-3
Cc1ccc2c(c1)Oc1ccc(NC(=O)CCl)cc1C(=O)N2,7,0,-9,10,-2,93*
O=C(c1ccnc(Cl)c1)N1CCCC(Nc2ccc(F)cc2)C1 (centres undefined),0,x,7,0,-1,29
Cc1cc(NC(=O)c2ccccc2C)n(-c2cccc(F)c2)n1,4,x,7,0,1,-14
COc1ccc(/C=N/NC(=O)CNc2n[nH]c(=O)[nH]c2=O)cc1OC,-12,-4,0,11,-4,-20
Cc1ccc(OCCNC(=O)[C@H]2O[C@@H](n3ccc(N)nc3=O)[C@H](O)[C@@H]2O)cc1C,x,x,x,x,6,x
C/C(=N\NC(=O)CSCc1ccccc1Br)c1cccc([N+](=O)[O-])c1,-4,-8,0,-12,-1,-4
COc1ccc(CNC2CC(C)N(C)CC2C)cc1OC (centres undefined),9,x,-7,12,1,-2
COc1nc(OC)nc(Oc2ccc(Cl)cc2[N+](=O)[O-])n1,-8,2,9,-4,0,13
CC(=O)Oc1ccc(C(c2ccc(OC(C)=O)cc2)c2ccccn2)cc1,6,25*,23,10,-2,x
CCOc1ccc(CCNC(=O)CCc2nc(-c3ccc(OC)cc3)no2)cc1OCC,1,4,4,4,-2,0
CCOC(=O)c1c(-c2ccccc2)oc2ccc(O)cc12,15,x,11,5,-2,-2
COc1ccc(C(=O)NCCCn2ccnc2)cc1[N+](=O)[O-],-10,-2,-2,15,0,-8
COc1cc(/C=C(\C#N)C(=O)NCC2CCCO2)ccc1O (centres undefined),0,-7,-3,-12,-4,99*
COC(=O)CSc1nc(SCc2ccccc2Cl)nc2c1CCCC2,-1,-7,2,-14,-3,-3
COCCCNC(=S)Nc1ccc(C)cc1,-6,-3,-3,9,-4,37
Cn1c(SCC(=O)c2ccc(F)cc2)nnc1-c1ccccc1N,2,-1,10,-9,1,0
CC1CN(S(=O)(=O)c2cccc(C(=O)Nc3ccccc3N3CCCC3)c2)CC(C)O1 (centres undefined),-3,x,17,x,1,97*
COCCN(CCOC)Cc1cc(=O)oc2cc(C)cc(C)c12,x,x,x,x,6,x
SMILES,UBC13 inh,RBBP9 inh,PREPL inhibitor,UBC9 SUMO inh,Rin1 Abl inh,ALR inh
c1cc(N2CCCCC2)nc(N2CCCCC2)n1,x,x,x,x,-2,x
CCc1ccc(C(=O)COC(=O)c2cc([N+](=O)[O-])ccc2N2CCOCC2)cc1,-4,x,12,x,0,-5
Nc1ccc(-c2cc(N)n(-c3ccccc3)n2)cc1,-5,-5,24,12,0,93*
COc1ccc(N2C(=O)CSC23CCCCC3)cc1,0,-7,-2,6,-2,98*
COCC(C)N=Cc1c(O)[nH]c2ccccc12 (centres undefined),0,-11,1,-7,-1,99*
C#CCOCCOCCOCCNc1nc(N2CCN(C(=O)Cn3cc(CCO)nn3)CC2)nc(N2CCN(C(=O)[C@H]([C@@H](C)CC)n3cc(CCCCN)nn3)CC2)n1,x,x,x,x,1,x
O=S(=O)(Nc1ncnc2sc3c(c12)CCC3)c1cc(F)ccc1F,17,-1,-9,18,-1,94*
COC(=O)Cc1cc(=O)n2[nH]c(C)c(-c3ccccc3)c2n1,3,-5,15,3,0,48
COc1cc(NC2c3ccccc3C(=O)N2Cc2ccc3c(c2)OCO3)cc(OC)c1 (centres undefined),-4,-4,9,-7,-2,-11
CCCC(=O)NC(=S)Nc1cccc2c(O)cccc12,-14,-6,7,62,-6,91*
CCN(CC)S(=O)(=O)c1ccc(NC(=O)CCNC(=O)c2ccco2)cc1,4,x,-2,-9,0,-6
Cc1ccccc1S(=O)(=O)N(CC(O)CN1CCCCC1)c1ccccc1 (centres undefined),1,x,-12,-6,0,-7
Oc1cc2c(cc1O)C(c1ccccc1)CNCC2 (centres undefined),24,x,7,x,0,98*
CNC(=O)c1cc(S(=O)(=O)Nc2ccc3c(c2)OCO3)ccc1C,10,x,4,0,2,11
CN(C)c1ccc(N2CN=C3SCC(=O)N3C2)cc1,-6,9,25,-40,2,99*
COc1ccc(N2CCN(c3nc4ccccc4n3CC(=O)c3ccccc3)CC2)cc1,9,-4,3,-15,1,55
c1cc2c(cc1-c1csc(NNC3=NCCCCC3)n1)OCCO2,2,5,14,12,x,98*
CCc1ccc(N=C2NC(=O)/C(=C/c3ccc(OCC(=O)O)cc3)S2)cc1,-23,x,7,16,-4,98*
CC1Cc2nc(SCC(=O)N3CCOCC3)n(C)c(=O)c2S1 (centres undefined),-11,x,4,8,-4,25
COC(=O)c1ccccc1NC1=C/C(=N\S(=O)(=O)c2ccc(C(=O)O)cc2)c2ccccc2C1=O,-128,x,22,92*,-1,x
COc1ccc(S(=O)(=O)N2CCOCC2)cc1NC(=O)C1CC(=O)N(c2ccc3c(c2)OCCO3)C1 (centres undefined),x,x,x,x,-2,x
COc1cc(C(=S)N2CCCC2)ccc1O,-9,4,10,-4,2,94*
O=C(NC(=S)NCc1nc2ccccc2[nH]1)c1ccccc1F,-6,0,14,0,-3,3
C(=NN1CCCCCC1)c1ccccc1,x,x,x,x,-2,x
O=C(NCCN1CCOCC1)c1ccc(CSc2nc3ccncc3n2Cc2ccc(F)cc2)cc1,-1,3,-3,2,-7,99*
CC(C)CNC(=O)c1cc([N+](=O)[O-])ccc1N1CCOCC1,-3,-9,0,2,-3,-4
